# Published values collected from several papers.
# Lines come from different studies, so protocols differ.
# Target: Maternal embryonic leucine zipper kinase (MELK, Homo sapiens, UniProt Q14680)
SMILES,assay,setting,remaining binding
O=C(c1ccc(Nc2ncc(Cl)c(-c3ccc(Cl)s3)n2)cc1)N1CCC(N2CCCC2)CC1,"binding, competition with immobilised ligand",1 µM,54%
CC(=O)N1CCC(c2ccc(C(=O)NC3=NCCN3)cc2C(F)(F)F)CC1,"cell-free assay, competition with immobilised ligand",1 µM,100%
O=C(c1ccc(Nc2nccc(-c3cc4ccccc4s3)n2)cc1)N1CCC(N2CCCC2)CC1,"binding, competition with immobilised ligand",1 µM,100%
C[C@@H](c1ccc(-n2cnc3c(N)ncnc32)cc1)N1CCc2nn(C)c(Cc3ccccc3)c2C1=O,"binding, competition with immobilised ligand",0.1 µM,93%
O=C(Nc1c[nH]nc1C(=O)NC1CCNCC1)c1cc(F)cc(F)c1,"binding, competition with immobilised ligand",1 µM,82%
CN([C@@H]1CCc2c(CC(=O)O)c3cc(S(C)(=O)=O)ccc3n2C1)S(=O)(=O)c1ccc(F)cc1,"cell-free assay, competition with immobilised ligand",1 µM,84%
COc1cnc(Nc2cccc(S(N)(=O)=O)c2)nc1N1CCN(c2ccccc2)CC1,"binding, competition with immobilised ligand",1 µM,88%
C[C@H]1CCN(c2nccc(-c3cnn4ncccc34)n2)C1,binding,1 µM,33%
CN(c1ccnc(CNc2nc(Nc3ccc4c(c3)CC(=O)N4)ncc2C(F)(F)F)n1)S(C)(=O)=O,"cell-free assay, competition with immobilised ligand",1 µM,40%
CNC(=O)[C@@H]1CC[C@@H](n2c(-c3ccc4cnccc4c3)nc3ccc(C(=O)NCc4cccc(C(N)=O)c4)cc32)C1,"binding, competition with immobilised ligand",1 µM,78%
CN(C)c1nccc(-c2cnn3ncccc23)n1,binding,1 µM,71%
Cc1c(NC(=O)c2cc(C(N)=O)nc3cc(F)ccc23)c(C(F)(F)F)nn1Cc1ccc(C#N)cc1,"cell-free assay, competition with immobilised ligand",1 µM,90%
CN(C)c1ncc(F)c(-c2cnn3ncccc23)n1,binding,1 µM,79%
Cc1cnc(Nc2ccc(C(=O)N3CCC(N4CCCC4)CC3)cc2)nc1-c1cc2ccccc2s1,"binding, competition with immobilised ligand",1 µM,81%
COc1ccnn2ncc(-c3ccnc(N(C)C)n3)c12,binding,1 µM,100%
COc1ccc2c(c1)O[C@@H](c1ccc(OC)c(OC)c1)C[C@H]2NC(=O)C1(c2ccc3c(c2)OC(F)(F)O3)CC1,"cell-free assay, competition with immobilised ligand",1 µM,65%
F[C@@H]1CCN(c2nccc(-c3cnn4ncccc34)n2)C1,binding,1 µM,100%
COc1ncc2cc3ccccc3nc2c1C#N,"cell-free assay, competition with immobilised ligand",5 µM,83%
CN(CCCC(F)(F)F)c1nccc(-c2cnn3ncccc23)n1,binding,1 µM,94%
CCN1CCN(Cc2ccc(C(=O)Nc3ccc(C)c(Oc4ccc5c(c4)CC(=O)N5)c3)cc2C(F)(F)F)CC1,"binding, competition with immobilised ligand",1 µM,100%
CCC(=O)N[C@@H]1CC[C@H](C(=O)N(C)c2ccc(-c3nc4ccccc4o3)cc2)C1,"cell-free assay, competition with immobilised ligand",1 µM,100%
CC1CCCN1c1nccc(-c2cnn3ncccc23)n1 (stereo not shown),binding,1 µM,97%
